Converted amounts (≈) assume the structure as drawn.
Legend:
Type in all cases: functional
Staphylococcus aureus [1] = test: Antibacterial activity against methicillin-sensitive Staphylococcus aureus 10-2 after 18 hrs by two fold serial dilution method; details: 10-2, 18 h
Outline: (§1)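 Agar two-fold serial dilution in melted Mueller-Hinton agar, final concentrations 128 down to 0.008 μg/mL. Plates inoculated with 10⁴ cfu and incubated at 35 °C for 18 h. MIC taken as the lowest concentration giving no visible growth on the plate.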

Enterococcus faecium [2] = test: Antibacterial activity against Enterococcus faecium 09-5 after 18 hrs by two fold serial dilution method; details: 09-5, 18 h; outline: as §1
Pseudomonas aeruginosa [3] = test: Antibacterial activity against Pseudomonas aeruginosa 10-1 after 18 hrs by two fold serial dilution method; details: 10-1, 18 h; outline: as §1
Staphylococcus aureus [4] = test: Antibacterial activity against methicillin-sensitive Staphylococcus aureus 10-3 after 18 hrs by two fold serial dilution method; details: 10-3, 18 h; outline: as §1
Enterococcus faecalis [5] = test: Antibacterial activity against Enterococcus faecalis 09-1 after 18 hrs by two fold serial dilution method; details: 09-1, 18 h; outline: as §1
Enterococcus faecalis [6] = test: Antibacterial activity against Enterococcus faecalis 09-2 after 18 hrs by two fold serial dilution method; details: 09-2, 18 h; outline: as §1
Escherichia coli [7] = test: Antibacterial activity against Escherichia coli ATCC 25922 after 18 hrs by two fold serial dilution method; details: ATCC 25922, 18 h; outline: as §1
Staphylococcus aureus [8] = test: Antibacterial activity against methicillin-resistant Staphylococcus aureus 10-1 after 18 hrs by two fold serial dilution method; details: 10-1, 18 h
Outline: (§2)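 Agar two-fold serial dilution in melted Mueller-Hinton agar, 128 to 0.008 μg/mL. Plates inoculated with 10⁴ cfu, incubated 35 °C for 18 h. MIC taken as lowest concentration giving no visible growth on the plate.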

Staphylococcus aureus [9] = test: Antibacterial activity against Staphylococcus aureus ATCC 25923 after 18 hrs by two fold serial dilution method; details: ATCC 25923, 18 h; outline: as §1
Escherichia coli [10] = test: Antibacterial activity against Escherichia coli 09-2 after 18 hrs by two fold serial dilution method; details: 09-2, 18 h; outline: as §1
[11] = test system: Staphylococcus epidermidis; test: Antibacterial activity against methicillin-resistant Staphylococcus epidermidis 10-2 after 18 hrs by two fold serial dilution method; details: 10-2, 18 h; outline: as §2
Escherichia coli [12] = test: Antibacterial activity against Escherichia coli 10-3 after 18 hrs by two fold serial dilution method; details: 10-3, 18 h; outline: as §1
Escherichia coli [13] = test: Antibacterial activity against Escherichia coli 10-2 after 18 hrs by two fold serial dilution method; details: 10-2, 18 h; outline: as §1
Enterococcus faecium [14] = test: Antibacterial activity against Enterococcus faecium 09-3 after 18 hrs by two fold serial dilution method; details: 09-3, 18 h; outline: as §1
Streptococcus pneumoniae = test: Antibacterial activity against Streptococcus pneumoniae 10-1 after 18 hrs by two fold serial dilution method; details: 10-1, 18 h; outline: as §1
Staphylococcus aureus [15] = test: Antibacterial activity against methicillin-sensitive Staphylococcus aureus 10-4 after 18 hrs by two fold serial dilution method; details: 10-4, 18 h; outline: as §1
Pseudomonas aeruginosa [16] = test: Antibacterial activity against Pseudomonas aeruginosa 10-2 after 18 hrs by two fold serial dilution method; details: 10-2, 18 h; outline: as §1
Klebsiella pneumoniae [17] = test: Antibacterial activity against Klebsiella pneumoniae 10-3 after 18 hrs by two fold serial dilution method; details: 10-3, 18 h; outline: as §1
Pseudomonas aeruginosa [18] = test: Antibacterial activity against Pseudomonas aeruginosa ATCC 27853 after 18 hrs by two fold serial dilution method; details: ATCC 27853, 18 h; outline: as §1
[19] = test system: Staphylococcus epidermidis; test: Antibacterial activity against methicillin-resistant Staphylococcus epidermidis 10-1 after 18 hrs by two fold serial dilution method; details: 10-1, 18 h; outline: as §2
Pseudomonas aeruginosa [20] = test: Antibacterial activity against Pseudomonas aeruginosa 10-3 after 18 hrs by two fold serial dilution method; details: 10-3, 18 h; outline: as §1
Staphylococcus aureus [21] = test: Antibacterial activity against methicillin-resistant Staphylococcus aureus 10-4 after 18 hrs by two fold serial dilution method; details: 10-4, 18 h; outline: as §2
[22] = test system: Staphylococcus epidermidis; test: Antibacterial activity against methicillin-sensitive Staphylococcus epidermidis 10-2 after 18 hrs by two fold serial dilution method; details: 10-2, 18 h; outline: as §1
Enterococcus faecium [23] = test: Antibacterial activity against Enterococcus faecium 09-4 after 18 hrs by two fold serial dilution method; details: 09-4, 18 h; outline: as §1
Klebsiella pneumoniae [24] = test: Antibacterial activity against Klebsiella pneumoniae 09-2 after 18 hrs by two fold serial dilution method; details: 09-2, 18 h; outline: as §1
Enterococcus faecium [25] = test: Antibacterial activity against Enterococcus faecium 09-6 after 18 hrs by two fold serial dilution method; details: 09-6, 18 h; outline: as §1
Staphylococcus aureus [26] = test: Antibacterial activity against methicillin-sensitive Staphylococcus aureus 10-5 after 18 hrs by two fold serial dilution method; details: 10-5, 18 h; outline: as §1
Enterococcus faecium [27] = test: Antibacterial activity against Enterococcus faecium 09-2 after 18 hrs by two fold serial dilution method; details: 09-2, 18 h; outline: as §1
Staphylococcus aureus [28] = test: Antibacterial activity against methicillin-sensitive Staphylococcus aureus 10-1 after 18 hrs by two fold serial dilution method; details: 10-1, 18 h; outline: as §1
Staphylococcus aureus [29] = test: Antibacterial activity against methicillin-resistant Staphylococcus aureus 10-3 after 18 hrs by two fold serial dilution method; details: 10-3, 18 h; outline: as §2
Staphylococcus aureus [30] = test: Antibacterial activity against methicillin-resistant Staphylococcus aureus 10-2 after 18 hrs by two fold serial dilution method; details: 10-2, 18 h; outline: as §2
Enterococcus faecium [31] = test: Antibacterial activity against Enterococcus faecium 09-1 after 18 hrs by two fold serial dilution method; details: 09-1, 18 h; outline: as §1
[32] = test system: Staphylococcus epidermidis; test: Antibacterial activity against methicillin-sensitive Staphylococcus epidermidis 10-1 after 18 hrs by two fold serial dilution method; details: 10-1, 18 h; outline: as §1
Staphylococcus aureus [33] = test: Antibacterial activity against methicillin-sensitive Staphylococcus aureus 10-6 after 18 hrs by two fold serial dilution method; details: 10-6, 18 h; outline: as §1
Klebsiella pneumoniae [34] = test: Antibacterial activity against Klebsiella pneumoniae 10-1 after 18 hrs by two fold serial dilution method; details: 10-1, 18 h; outline: as §1
Escherichia coli [35] = test: Antibacterial activity against Escherichia coli 09-1 after 18 hrs by two fold serial dilution method; details: 09-1, 18 h; outline: as §1
Escherichia coli [36] = test: Antibacterial activity against Escherichia coli 09-3 after 18 hrs by two fold serial dilution method; details: 09-3, 18 h; outline: as §1
Escherichia coli [37] = test: Antibacterial activity against Escherichia coli 10-1 after 18 hrs by two fold serial dilution method; details: 10-1, 18 h; outline: as §1

| Structure (SMILES) | MIC (Staphylococcus aureus [1]) [µg/mL] | MIC (Enterococcus faecium [2]) [µg/mL] | MIC (Pseudomonas aeruginosa [3]) [µg/mL] | MIC (Staphylococcus aureus [4]) [µg/mL] | MIC (Enterococcus faecalis [5]) [µg/mL] | MIC (Enterococcus faecalis [6]) [µg/mL] | MIC (Escherichia coli [7]) [µg/mL] | MIC (Staphylococcus aureus [8]) [µg/mL] | MIC (Staphylococcus aureus [9]) [µg/mL] | MIC (Escherichia coli [10]) [µg/mL] | MIC [11] [µg/mL] | MIC (Escherichia coli [12]) [µg/mL] | MIC (Escherichia coli [13]) [µg/mL] | MIC (Enterococcus faecium [14]) [µg/mL] | MIC (Streptococcus pneumoniae) [µg/mL] | MIC (Staphylococcus aureus [15]) [µg/mL] | MIC (Pseudomonas aeruginosa [16]) [µg/mL] | MIC (Klebsiella pneumoniae [17]) [µg/mL] | MIC (Pseudomonas aeruginosa [18]) [µg/mL] | MIC [19] [µg/mL] | other results |
| --- | --- | --- | --- | --- | --- | --- | --- | --- | --- | --- | --- | --- | --- | --- | --- | --- | --- | --- | --- | --- | --- |
| COc1c(N2C[C@@H]3CCCN[C@@H]3C2)c(F)cc2c(=O)c(C(=O)O)cn(C3CC3)c12 [MOXIFLOXACIN] | 4 (≈ 9.96 µM) | 16 (≈ 39.9 µM) | 0.5 (≈ 1.25 µM) | 0.008 (≈ 0.0199 µM) | 8 (≈ 19.9 µM) | 16 (≈ 39.9 µM) | 0.008 (≈ 0.0199 µM) | 8 (≈ 19.9 µM) | 0.008 (≈ 0.0199 µM) | 32 (≈ 79.7 µM) | 1 (≈ 2.49 µM) | 4 (≈ 9.96 µM) | 0.5 (≈ 1.25 µM) | 2 (≈ 4.98 µM) | 0.008 (≈ 0.0199 µM) | 0.008 (≈ 0.0199 µM) | 16 (≈ 39.9 µM) | 0.5 (≈ 1.25 µM) | 1 (≈ 2.49 µM) | 0.5 (≈ 1.25 µM) | MIC (Pseudomonas aeruginosa [20]): 4 µg/mL (≈ 9.96 µM); MIC (Staphylococcus aureus [21]): 8 µg/mL (≈ 19.9 µM); MIC [22]: 16 µg/mL (≈ 39.9 µM); MIC (Enterococcus faecium [23]): 0.008 µg/mL (≈ 0.0199 µM); MIC (Klebsiella pneumoniae [24]): 16 µg/mL (≈ 39.9 µM); MIC (Enterococcus faecium [25]): 0.125 µg/mL (≈ 0.311 µM); MIC (Staphylococcus aureus [26]): 0.03 µg/mL (≈ 0.0747 µM); MIC (Enterococcus faecium [27]): 16 µg/mL (≈ 39.9 µM); MIC (Staphylococcus aureus [28]): 0.008 µg/mL (≈ 0.0199 µM); MIC (Staphylococcus aureus [29]): 8 µg/mL (≈ 19.9 µM); MIC (Staphylococcus aureus [30]): 8 µg/mL (≈ 19.9 µM); MIC (Enterococcus faecium [31]): 16 µg/mL (≈ 39.9 µM); MIC [32]: 2 µg/mL (≈ 4.98 µM); MIC (Staphylococcus aureus [33]): 0.008 µg/mL (≈ 0.0199 µM); MIC (Klebsiella pneumoniae [34]): 0.03 µg/mL (≈ 0.0747 µM) |
| NCC1CN(c2nc3c(cc2F)c(=O)c(C(=O)O)cn3-c2ccc(F)cc2F)C/C1=N\OCF (racemic) | 4 (≈ 8.34 µM) | 64 (≈ 134 µM) | 4 (≈ 8.34 µM) | 0.125 (≈ 0.261 µM) | 32 (≈ 66.8 µM) | 32 (≈ 66.8 µM) | 0.125 (≈ 0.261 µM) | 64 (≈ 134 µM) | 0.25 (≈ 0.521 µM) | > 128 | 8 (≈ 16.7 µM) | 32 (≈ 66.8 µM) | 4 (≈ 8.34 µM) | 32 (≈ 66.8 µM) | 0.125 (≈ 0.261 µM) | 0.125 (≈ 0.261 µM) | > 128 | 4 (≈ 8.34 µM) | 16 (≈ 33.4 µM) | 4 (≈ 8.34 µM) | MIC (Escherichia coli [35]): 128 µg/mL (≈ 267 µM); MIC (Escherichia coli [36]): > 128 µg/mL; MIC (Pseudomonas aeruginosa [20]): 32 µg/mL (≈ 66.8 µM); MIC (Staphylococcus aureus [21]): 64 µg/mL (≈ 134 µM); MIC [22]: 32 µg/mL (≈ 66.8 µM); MIC (Enterococcus faecium [23]): 0.5 µg/mL (≈ 1.04 µM); MIC (Klebsiella pneumoniae [24]): > 128 µg/mL; MIC (Enterococcus faecium [25]): 0.5 µg/mL (≈ 1.04 µM); MIC (Staphylococcus aureus [26]): 0.125 µg/mL (≈ 0.261 µM); MIC (Enterococcus faecium [27]): 64 µg/mL (≈ 134 µM); MIC (Staphylococcus aureus [28]): 0.06 µg/mL (≈ 0.125 µM); MIC (Staphylococcus aureus [29]): 64 µg/mL (≈ 134 µM); MIC (Staphylococcus aureus [30]): 16 µg/mL (≈ 33.4 µM); MIC (Enterococcus faecium [31]): 64 µg/mL (≈ 134 µM); MIC [32]: 32 µg/mL (≈ 66.8 µM); MIC (Staphylococcus aureus [33]): 0.125 µg/mL (≈ 0.261 µM); MIC (Klebsiella pneumoniae [34]): 0.5 µg/mL (≈ 1.04 µM); MIC (Escherichia coli [37]): 128 µg/mL (≈ 267 µM) |
| NCC1CN(c2ccc3c(=O)c(C(=O)O)cn(C4CC4)c3n2)C/C1=N\OCF (racemic) | 128 (≈ 329 µM) | 16 (≈ 41.1 µM) | 2 (≈ 5.14 µM) | 0.25 (≈ 0.642 µM) | 64 (≈ 164 µM) | 64 (≈ 164 µM) | 0.06 (≈ 0.154 µM) | > 128 | 0.25 (≈ 0.642 µM) | > 128 | 64 (≈ 164 µM) | > 128 | 4 (≈ 10.3 µM) | 64 (≈ 164 µM) | 0.25 (≈ 0.642 µM) | 0.25 (≈ 0.642 µM) | > 128 | 4 (≈ 10.3 µM) | 4 (≈ 10.3 µM) | 32 (≈ 82.2 µM) | MIC (Escherichia coli [35]): > 128 µg/mL; MIC (Escherichia coli [36]): > 128 µg/mL; MIC (Pseudomonas aeruginosa [20]): 32 µg/mL (≈ 82.2 µM); MIC (Staphylococcus aureus [21]): > 128 µg/mL; MIC [22]: 32 µg/mL (≈ 82.2 µM); MIC (Enterococcus faecium [23]): 2 µg/mL (≈ 5.14 µM); MIC (Klebsiella pneumoniae [24]): > 128 µg/mL; MIC (Enterococcus faecium [25]): 1 µg/mL (≈ 2.57 µM); MIC (Staphylococcus aureus [26]): 0.125 µg/mL (≈ 0.321 µM); MIC (Enterococcus faecium [27]): 64 µg/mL (≈ 164 µM); MIC (Staphylococcus aureus [28]): 0.03 µg/mL (≈ 0.077 µM); MIC (Staphylococcus aureus [29]): > 128 µg/mL; MIC (Staphylococcus aureus [30]): 64 µg/mL (≈ 164 µM); MIC (Enterococcus faecium [31]): 64 µg/mL (≈ 164 µM); MIC [32]: 16 µg/mL (≈ 41.1 µM); MIC (Staphylococcus aureus [33]): 0.125 µg/mL (≈ 0.321 µM); MIC (Klebsiella pneumoniae [34]): 0.5 µg/mL (≈ 1.28 µM); MIC (Escherichia coli [37]): > 128 µg/mL |

From ChEMBL document CHEMBL1926550, “Synthesis and antibacterial activity of naphthyridone derivatives containing mono/difluoro-methyloxime pyrrolidine scaffolds” (2012)
